# Autophagy mod: autophagy modulation, high-content screen. MEF GFP-LC3 puncta imaging; test concentration mostly 10 µM. calls only at 10 µM (by protocol). actives 0.98% (n = 190,000). AID 463193;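 active means percentage of spot-positive cells more than 3 SD above its plate mean, without a fluorescence outlier flag or 80% toxicity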;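 further: spot-positive cell cutoff set from DMSO-treated cells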
# Lmaj promast: inhibitors of Leishmania major promastigote growth | Leishmania major promastigotes, resazurin fluorescence viability | inhibition, % at 10 µM | actives 9% (n = 200,000) | AID 1063; in the data active means inhibition above about 50%;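 further: promastigotes grown with compound for 44 hours at 28 °C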
# PTEN del growth: growth suppressors of cells with PTEN tumor suppressor deletion | HCT116 PTEN-null viability, CellTiter-Glo, 60 h; hits give low values | viability, % at 10 µM | actives 1.2% (n = 140,000);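 active means viability at or below a set limit, 4 SD under the median of all tested compounds, cut at about 3.7% in these data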;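 further: PTEN knockout HCT116 line with beta catenin targeted HCT116 as companion control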
# HCT116 bCat-KO: beta-catenin-lacking colon tumor cell growth suppression | HCT116 beta-catenin knockout viability, CellTiter-Glo, 60 h; hits give low values | viability, % at 10 µM | actives 1.5% (n = 140,000) | AID 818;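 active means viability at or under a set limit, the compound median less 4 SD, cut at about 6% in these data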;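 further: 0% = Hyamine 1622 control at 20 µM and 100% = untreated cell control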
# Dynein cargo inh: dynein cargo transport inhibition; 3617.4 mouse cells, GR-EGFP nuclear translocation imaging; test concentration mostly 20 µM; stimulated with dexamethasone, 1 µM; hits give low values; z-score, hits read low; actives 0.47% (n = 220,000); AID 1381;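 active means plate z-score of nuclear minus cytoplasmic receptor signal below a set negative limit, without overly bright fluorescence or cell loss, cut at about -3.5 in these data, passing the limit was not always enough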;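 further: z-score of nuclear minus cytoplasmic ring GR-EGFP intensity difference per well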
#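 Buffer or medium – tet-free medium with charcoal-stripped serum · Signal – automated 10x imaging of fixed Hoechst-stained cells · Also added – dexamethasone agonist, 1.0 µM final, for 30 min · Incubation – induction 48 h, compound 1 h, agonist 30 min · Read-out – GR-EGFP nuclear translocation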
# * hit, by the source's call; i = inactive; x = no result given; + = active, no number. Hits are enriched below; roughly 9.2% of the tested compounds scored in any of these assays.
SMILES,Autophagy mod,Lmaj promast,PTEN del growth,HCT116 bCat-KO,Dynein cargo inh
O=C1ON=C(c2ccccc2)/C1=C/c1ccc(OS(=O)(=O)c2ccccc2)cc1,i,-3.5,91.0,88.3,-4.02*
S=C(Nc1ccc(Cl)cc1Cl)NC1CCN(Cc2ccccc2)CC1,i,92.4*,67.7,66.4,-0.584
CCOC(=O)c1c(C)oc2ccc(O)c(CN(C)C)c12,i,0.8,83.6,94.7,-0.161
COc1cc(/C=N/NC(=O)C(Cc2c[nH]c3ccccc23)NC(=O)OCC(C)C)cc([N+](=O)[O-])c1OCc1ccccc1 (stereo not drawn),i,90.7*,x,x,0.0821
Cc1ccc(-n2nc3c(c2NC(=O)c2c(-c4ccccc4Cl)noc2C)CS(=O)(=O)C3)c(C)c1,i,15.9,75.0,73.3,0.345
COc1cc2c(cc1OC)CN(Cc1cc(=O)oc3cc(C)c(C)cc13)CC2,i,4.7,80.8,81.0,0.601
O=C(CSCc1ccc(Br)cc1)Nc1ccc(S(=O)(=O)N2CCOCC2)cc1,i,99.9*,73.8,66.0,-1.27
CCOC(=O)c1c(C)n(-c2ccccc2)c2ccc(O)c(CN(C)C)c12,i,94.3*,x,x,0.576
COc1cc(/C=C/C(=O)NCCn2c(C)cc3ccccc32)cc(OC)c1OC,i,18.2,72.6,91.8,-1.32
O=C(CSc1nc2nn(-c3ccccc3)c(=O)c-2c2n1CCCCC2)NCCc1ccccc1,i,-2.4,x,x,-0.171
CCOC(=O)c1c(NC(=O)CN2CCN(C(=O)c3ccco3)CC2)sc2c1CCCC2,i,52.2*,25.2,37.0,2.13
COc1cc2c(cc1NC(=O)COC(=O)C(CCSC)NC(=O)c1ccccc1Cl)oc1ccccc12 (stereo not drawn),i,66.7*,73.8,73.9,0.285
O=C(Nc1ccn(-c2ccccc2)n1)c1ccc(S(=O)(=O)N2CCCCCC2)cc1,i,66.5*,22.6,20.3,-1.05
COc1cccc(NC(=S)N(CCCN2CCCC(C)C2)Cc2cccs2)c1 (stereo not drawn),i,99.7*,x,x,-0.021
CCOC(=O)c1c(NC(=O)CSc2ncnc3ccccc23)sc(C)c1C,i,76.6*,94.8,86.7,-0.254
Oc1ccc(NCc2cccc(OCc3ccccc3)c2)cc1,i,7.2,x,x,-0.866
O=C(O)CSCc1cnn(-c2ccccc2)c1-n1cccc1,i,-1.3,86.6,90.1,-0.557
CCCC(=O)Nc1nc(C)c(-c2csc(Nc3ccccc3C)n2)s1,i,10.2,85.8,101.0,1.49
CCOC(=O)C1(Cc2cccc(OC)c2)CCN(Cc2cccc(OC)c2O)CC1,i,72.2*,x,x,-0.119
CC(C)(C)N1C(=O)c2ccccc2NC(=O)N1Cc1ccc(Br)cc1,i,99.2*,84.5,81.4,0.285
O=C(CN1CC(c2ccccc2)CC1=O)N/N=C/c1cc(Br)ccc1O (stereo not drawn),i,98.0*,7.6,8.0,-0.102
N#CCCN(Cc1cccs1)C(=O)Nc1ccc(F)cc1,x,x,x,x,-0.28
COCCNC(=O)CSc1nc2scc(-c3ccccc3)c2c(=O)[nH]1,x,x,x,x,0.489
CCNC(=O)NC(=O)C(C)OC(=O)[C@H](C)NS(=O)(=O)c1c(C)c(C)cc(C)c1C (stereo partly drawn),x,x,x,x,-0.554
Cc1ccccc1N(CC(=O)N/N=C/c1ccc(Cl)cc1)C(=O)c1ccccc1,i,67.5*,42.5,63.9,0.281
SMILES,Autophagy mod,Lmaj promast,PTEN del growth,HCT116 bCat-KO,Dynein cargo inh
Cc1nc(NC2=NCN(CC3CCCO3)CN2)nc2ccccc12 (stereo not drawn),i,0.8,x,x,-0.347
Cc1cc(=O)[nH]c(SCC(=O)Nc2cc(S(=O)(=O)N(C)C)ccc2Cl)n1,i,-6.0,x,x,0.415
CN(C)c1ccc(C(=O)/C=C/c2ccc(Br)cc2)cc1,i,89.9*,78.8,88.4,2.07
Cc1ccc(NC(=O)CN2C(=O)S/C(=C\C(=O)Nc3ccc(Cl)cc3)C2=O)cc1,i,62.6*,90.6,97.2,0.688
Cc1cc(C)nc(SCc2ccc(C(=O)N/N=C/c3ccc(C(=O)O)cc3)cc2)n1,i,-2.6,x,x,0.43
CCN(CC)C(=O)CSc1nnc(-c2ccc(S(=O)(=O)N3CCCC3)cc2)o1,i,98.9*,102.2,96.7,0.988
COc1ccc(OC)c(-c2cc(C(=O)Nc3c(C)nn(Cc4ccc(Cl)cc4)c3C)no2)c1,i,51.7*,56.7,63.2,-1.08
S=C(NCCCc1ccccc1)Nc1ccc(Cl)cc1,i,90.2*,90.2,88.8,-0.625
Cc1[nH]nc2c1C(C1CC=CCC1)C(C#N)=C(N)O2 (stereo not drawn),i,100.0*,12.7,9.4,-1.41
Oc1c(Cl)cc(Cl)cc1Sc1cc(Cl)cc(Cl)c1O,i,-8.9,4.3,4.0*,3.07
CCCCCC(=O)Nc1nc(C)c(-c2csc(Nc3ccccc3OC)n2)s1,i,73.2*,60.5,72.3,0.248
O=C1C2C3C=CC(C3=C(c3ccccc3)c3ccccc3)C2C(=O)N1CCO (stereo not drawn),i,97.6*,97.9,96.6,-0.344
Cc1nn(-c2ccccc2)c(Cl)c1/C=C1\SC(=S)N(C)C1=O,i,53.3*,72.7,62.2,1.88
O=C(C1CCC(Cn2c(=O)[nH]c3ccccc3c2=O)CC1)N1CCN(c2ccccc2)CC1 (stereo not drawn),i,38.5,78.7,93.4,-0.296
CC(=O)CC1=NC(C)(C)Cc2ccccc21,i,-7.8,x,x,-1.17
CCN(CC)CCCNC(=S)Nc1ccc(Br)cc1,i,83.4*,x,x,-0.358
COc1ccc(C2c3ccc4ccccc4c3Oc3ncn(CCN4CCOCC4)c(=N)c32)cc1 (stereo not drawn),i,100.4*,1.8*,2.1*,-1.81
COc1ccc(CN(C)CC(=O)Nc2cc3oc4ccccc4c3cc2OC)c(OC)c1,i,96.6*,65.3,62.4,-0.0356
O=S(=O)(c1ccc(Cl)cc1)c1snnc1-c1ccccc1,i,100.5*,1.8*,2.8*,-1.41
CCCCNC(=O)c1ccc2c(c1)N(CC)C(=O)c1ccccc1S2(=O)=O,i,-5.1,104.1,89.8,-0.256
Clc1ccc(CN2CCC(Cc3ccccc3)CC2)cc1,i,90.0*,86.4,86.6,0.485
Fc1ccc(COc2ccc3ccccc3c2CNc2nn[nH]n2)cc1,i,-0.2,x,x,0.52
Cc1cc(C(=O)OCC(=O)Nc2c(F)cccc2F)c(C)n1-c1ccccc1,i,10.5,x,x,-0.313
N=c1c2c(-c3ccccc3)c(-c3ccccc3)n(Cc3ccco3)c2ncn1Cc1ccco1,+,100.2*,1.4*,1.5*,-1.02
CCOc1cc(C)c(Cl)cc1S(=O)(=O)n1ccnc1,i,91.6*,x,x,0.0271
COc1ccc(CNC(=O)C(OC(=O)c2ccco2)c2ccc(OC)cc2)cc1 (stereo not drawn),i,14.8,93.3,91.7,0.869
Cc1cc(C(=O)N/N=C/c2cc(Br)cc(Br)c2OC(=O)c2cccc(F)c2)n[nH]1,i,98.3*,x,x,0.48
CN(C)/N=C/c1ccc(OS(=O)(=O)c2ccccc2)cc1,i,-2.3,x,x,1.63
